Tests used:
KM12 [1] = assay: Induction of apoptosis in human KM12 cells assessed as early apoptotic cells at 125 nM measured after 48 hrs by AnnexinV-FITC/PI staining based flowcytometry assay relative to control; assay type: functional
Method in brief: (§1)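 They were detached with trypsin, washed twice in PBS, and 10^5 cells were suspended in Annexin V binding buffer. Cells were stained with FITC-Annexin V and PI for 10 min at room temperature in the dark, diluted with PBS and analysed by flow cytometry.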

[2] = Stability in human plasma assessed as compound remaining incubated for 10 mins by LC-MS/MS analysis; assay type: ADME, cell-free; conditions: read-out: Stability
Method in brief: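 Pooled frozen human plasma thawed at 37 °C, centrifuged to remove clots, pH adjusted to 7.4 if required. Spiked to 2 µM final (from 100 µM dosing solution), in duplicate, incubated at 37 °C in a water bath. Sampled at 0, 10, 30, 60 and 120 min, quenched with acetonitrile stop solution containing internal standards, centrifuged, and supernatant analysed by LC-MS/MS for percent remaining.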

[3] = Clearance in human liver assessed as half life at 100 uM measured after 60 mins by LC-MS/MS analysis; assay type: ADME, Microsome; conditions: microsomes, 1 h
Method in brief: (§2)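 Pooled human liver microsomes were diluted to 0.59 mg/mL (working solution) in 100 mM potassium phosphate buffer and pre-warmed at 37 °C. Compound was added from a 100 µM working solution, with NADPH cofactor prepared in 10 mM MgCl2. Incubation ran at 37 °C for 60 min. Aliquots were quenched at 5, 15, 30, 45 and 60 min. A control without NADPH was run in buffer. Samples were analysed by LC-MS/MS.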

KM12 [4] = assay: Cell cycle arrest in human KM12 cells assessed as accumulation of cells at greater G1 phase at 125 nM measured after 48 hrs by AnnexinV-FITC/PI staining based flowcytometry method relative to control; assay type: functional
KM12 [5] = assay: Induction of apoptosis in human KM12 cells assessed as late apoptotic cells at 125 nM measured after 48 hrs by AnnexinV-FITC/PI staining based flowcytometry assay relative to control; assay type: functional; method in brief: as §1
CYP1A2 = CYP1A2 (Homo sapiens, UniProt P05177); assay: Inhibition of CYP1A2 in human liver microsomes at 10 uM preincubated for 10 mins followed by addition of NADPH and measured after 15 mins by LC-MS/MS analysis; assay type: ADME; conditions: time 25 min
Method in brief: (§3)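 Pooled human liver microsomes (0.253 mg/mL) with test compound at 10 µM and probe substrates: phenacetin (CYP1A2), diclofenac (CYP2C9), S-mephenytoin (CYP2C19), dextromethorphan (CYP2D6), midazolam (CYP3A4). 10 min preincubation at 37 °C, NADPH-regenerating system added, 15 min at 37 °C. Stopped with cold acetonitrile containing tolbutamide/labetalol internal standards, centrifuged, supernatant read by LC-MS/MS; % inhibition.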

[6] = Cmax in Sprague dawley rat at 3 mg/kg, po; assay type: ADME, organism-based; set-up: route oral, dose 3 mg/kg; conditions: in vivo
Method in brief: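 Blood was collected into heparin tubes at specified time points and centrifuged at once (4 °C, 4000 rpm, 20 min). Plasma levels were quantified by LC-MS/MS. Parameters came from noncompartmental analysis.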

CYP3A4 = CYP3A4 (Homo sapiens, UniProt P08684); assay: Inhibition of CYP3A4 in human liver microsomes at 10 uM preincubated for 10 mins followed by addition of NADPH and measured after 15 mins by LC-MS/MS analysis; assay type: ADME; method in brief: as §3
KM12 [7] = assay: Cell cycle arrest in human KM12 cells assessed as accumulation of cells at G2 phase at 500 nM measured after 48 hrs by AnnexinV-FITC/PI staining based flowcytometry method relative to control; assay type: functional
[8] = target: Mitogen-activated protein kinase 3 (Homo sapiens) (UniProt P27361); assay: Inhibition of recombinant GST-tagged full length human ERK1 expressed in Escherichia coli expression system at 1 uM measured by select screen assay relative to control
Method in brief: (§4)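 Single-concentration profiling at 1.0 µM in a 28-kinase SelectScreen panel; percent inhibition reported.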

KM12 [9] = assay: Cell cycle arrest in human KM12 cells assessed as accumulation of cells at G2 phase at 1000 nM measured after 48 hrs by AnnexinV-FITC/PI staining based flowcytometry method relative to control; assay type: functional
CYP2C9 = CYP2C9 (Homo sapiens, UniProt P11712); assay: Inhibition of CYP2C9 in human liver microsomes at 10 uM preincubated for 10 mins followed by addition of NADPH and measured after 15 mins by LC-MS/MS analysis; assay type: ADME; conditions: time 25 min; method in brief: as §3
KM12 [10] = assay: Induction of apoptosis in human KM12 cells assessed as viable cells at 500 nM measured after 48 hrs by AnnexinV-FITC/PI staining based flowcytometry assay relative to control; assay type: functional; conditions: read-out: Activity
Method in brief: (§5)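 10^5 cells in Annexin V binding buffer stained with FITC-Annexin V and PI for 10 min at room temperature in the dark, diluted with PBS and analysed by flow cytometry (FITC 494/518 nm, PI 535/617 nm).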

KM12 [11] = assay: Cell cycle arrest in human KM12 cells assessed as accumulation of cells at S phase at 125 nM measured after 48 hrs by AnnexinV-FITC/PI staining based flowcytometry method relative to control; assay type: functional
[12] = target: Serine/threonine-protein kinase PAK 1 (Homo sapiens) (UniProt Q13153); assay: Inhibition of recombinant GST-tagged human full length PAK1 expressed in baculovirus expression system at 1 uM measured by select screen assay relative to control; method in brief: as §4
[13] = Clearance in human microsomes assessed as half life at 100 uM measured after 60 mins by LC-MS/MS analysis; assay type: ADME, Liver, Microsome; method in brief: as §2
[14] = target: Serine/threonine-protein kinase pim-1 (Homo sapiens) (UniProt P11309); assay: Inhibition of recombinant His-tagged full length human PIM1 expressed in baculovirus expression system at 1 uM measured by select screen assay relative to control; method in brief: as §4
[15] = Tmax in Sprague dawley rat at 3 mg/kg, po; assay type: ADME, organism-based; conditions: in vivo
Method in brief: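 Male/female status not given; SD rats (n = 3 per group) dosed orally at 3 mg/kg as a single dose. Blood taken into heparin tubes at set time points and centrifuged at 4 °C. Plasma levels quantified by LC-MS/MS; noncompartmental parameters fitted.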

KM12 [16] = assay: Cell cycle arrest in human KM12 cells assessed as accumulation of cells at G1 phase at 62.5 nM measured after 48 hrs by AnnexinV-FITC/PI staining based flowcytometry method relative to control; assay type: functional
[17] = target: Tyrosine-protein kinase BTK (Homo sapiens) (UniProt Q06187); assay: Inhibition of recombinant His-tagged full length human BTK expressed in baculovirus expression system at 1 uM measured by select screen assay relative to control; method in brief: as §4
KM12 [18] = assay: Induction of apoptosis in human KM12 cells assessed as late apoptotic cells at 1000 nM measured after 48 hrs by AnnexinV-FITC/PI staining based flowcytometry assay relative to control; assay type: functional; method in brief: as §1
[19] = Stability in human liver microsomes assessed as compound remaining at 100 uM measured after 60 mins by LC-MS/MS analysis; assay type: ADME, Microsome; conditions: 1 h
Method in brief: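 Human liver microsomes diluted to 0.59 mg/mL working solution in 100 mM potassium phosphate, prewarmed 10 min at 37 °C; compound added from a 100 µM working solution. NADPH (in 10 mM MgCl2) added to one plate, buffer instead in no-cofactor control. Incubated at 37 °C, quenched at 5, 15, 30, 45, 60 min, centrifuged, analysed by LC-MS/MS.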

KM12 [20] = assay: Induction of apoptosis in human KM12 cells assessed as necrotic cells at 500 nM measured after 48 hrs by AnnexinV-FITC/PI staining based flowcytometry assay relative to control; assay type: functional; method in brief: as §5

CYP3A4, sequence (P08684 whole entry): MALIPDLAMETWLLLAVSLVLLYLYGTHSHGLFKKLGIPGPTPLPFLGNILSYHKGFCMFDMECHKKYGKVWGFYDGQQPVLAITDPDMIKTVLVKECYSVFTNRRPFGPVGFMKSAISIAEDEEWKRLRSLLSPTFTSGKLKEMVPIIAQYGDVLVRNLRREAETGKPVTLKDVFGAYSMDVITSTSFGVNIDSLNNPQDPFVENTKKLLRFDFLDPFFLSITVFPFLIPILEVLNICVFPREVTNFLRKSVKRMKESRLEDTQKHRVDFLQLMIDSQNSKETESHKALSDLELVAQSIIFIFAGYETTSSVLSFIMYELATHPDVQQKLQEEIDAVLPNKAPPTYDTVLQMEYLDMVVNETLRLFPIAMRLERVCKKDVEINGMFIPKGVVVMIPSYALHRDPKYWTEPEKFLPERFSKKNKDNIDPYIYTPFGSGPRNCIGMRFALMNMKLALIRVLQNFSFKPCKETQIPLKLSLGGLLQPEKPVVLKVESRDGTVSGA
CYP1A2, sequence (P05177 whole entry): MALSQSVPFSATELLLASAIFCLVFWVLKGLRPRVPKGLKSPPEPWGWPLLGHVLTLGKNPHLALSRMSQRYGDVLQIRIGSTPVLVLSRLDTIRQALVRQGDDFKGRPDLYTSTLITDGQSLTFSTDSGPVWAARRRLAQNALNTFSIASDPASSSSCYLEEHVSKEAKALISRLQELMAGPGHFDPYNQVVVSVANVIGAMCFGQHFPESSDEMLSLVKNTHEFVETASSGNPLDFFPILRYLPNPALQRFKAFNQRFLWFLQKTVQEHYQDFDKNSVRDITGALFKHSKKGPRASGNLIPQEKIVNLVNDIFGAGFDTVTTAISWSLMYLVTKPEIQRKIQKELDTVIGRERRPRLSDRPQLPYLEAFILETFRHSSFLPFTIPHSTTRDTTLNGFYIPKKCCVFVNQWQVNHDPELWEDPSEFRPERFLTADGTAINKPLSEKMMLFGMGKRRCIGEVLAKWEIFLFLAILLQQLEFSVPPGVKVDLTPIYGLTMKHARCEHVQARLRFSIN
Serine/threonine-protein kinase PAK 1 (Homo sapiens), sequence (Q13153 whole entry): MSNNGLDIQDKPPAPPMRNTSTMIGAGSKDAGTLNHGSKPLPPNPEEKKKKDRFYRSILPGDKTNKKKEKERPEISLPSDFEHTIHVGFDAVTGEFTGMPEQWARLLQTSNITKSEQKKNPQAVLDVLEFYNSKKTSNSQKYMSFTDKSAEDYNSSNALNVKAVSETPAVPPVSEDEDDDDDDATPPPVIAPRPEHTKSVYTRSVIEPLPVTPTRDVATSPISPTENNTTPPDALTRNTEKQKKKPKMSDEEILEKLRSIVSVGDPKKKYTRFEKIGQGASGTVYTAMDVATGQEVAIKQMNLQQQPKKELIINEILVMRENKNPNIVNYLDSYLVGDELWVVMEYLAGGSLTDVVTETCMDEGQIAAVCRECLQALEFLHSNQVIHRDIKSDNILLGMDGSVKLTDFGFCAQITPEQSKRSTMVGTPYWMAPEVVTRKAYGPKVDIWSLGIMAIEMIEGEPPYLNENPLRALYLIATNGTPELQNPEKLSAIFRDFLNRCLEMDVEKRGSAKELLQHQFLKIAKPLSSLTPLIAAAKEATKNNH
CYP2C9, sequence (P11712 whole entry): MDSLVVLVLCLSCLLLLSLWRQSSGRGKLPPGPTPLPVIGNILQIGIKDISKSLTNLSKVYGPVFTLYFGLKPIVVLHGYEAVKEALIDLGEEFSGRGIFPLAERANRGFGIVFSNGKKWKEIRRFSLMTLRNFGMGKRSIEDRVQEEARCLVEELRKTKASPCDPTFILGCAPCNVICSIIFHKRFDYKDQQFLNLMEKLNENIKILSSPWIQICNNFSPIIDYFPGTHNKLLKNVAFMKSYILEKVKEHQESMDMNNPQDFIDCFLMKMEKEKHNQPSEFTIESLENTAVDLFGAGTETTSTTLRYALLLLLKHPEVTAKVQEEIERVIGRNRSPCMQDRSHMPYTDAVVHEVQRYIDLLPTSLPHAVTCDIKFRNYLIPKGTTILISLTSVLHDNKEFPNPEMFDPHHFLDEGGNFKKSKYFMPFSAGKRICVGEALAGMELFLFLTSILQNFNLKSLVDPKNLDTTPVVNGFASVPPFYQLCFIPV
Tyrosine-protein kinase BTK (Homo sapiens), sequence (Q06187 whole entry): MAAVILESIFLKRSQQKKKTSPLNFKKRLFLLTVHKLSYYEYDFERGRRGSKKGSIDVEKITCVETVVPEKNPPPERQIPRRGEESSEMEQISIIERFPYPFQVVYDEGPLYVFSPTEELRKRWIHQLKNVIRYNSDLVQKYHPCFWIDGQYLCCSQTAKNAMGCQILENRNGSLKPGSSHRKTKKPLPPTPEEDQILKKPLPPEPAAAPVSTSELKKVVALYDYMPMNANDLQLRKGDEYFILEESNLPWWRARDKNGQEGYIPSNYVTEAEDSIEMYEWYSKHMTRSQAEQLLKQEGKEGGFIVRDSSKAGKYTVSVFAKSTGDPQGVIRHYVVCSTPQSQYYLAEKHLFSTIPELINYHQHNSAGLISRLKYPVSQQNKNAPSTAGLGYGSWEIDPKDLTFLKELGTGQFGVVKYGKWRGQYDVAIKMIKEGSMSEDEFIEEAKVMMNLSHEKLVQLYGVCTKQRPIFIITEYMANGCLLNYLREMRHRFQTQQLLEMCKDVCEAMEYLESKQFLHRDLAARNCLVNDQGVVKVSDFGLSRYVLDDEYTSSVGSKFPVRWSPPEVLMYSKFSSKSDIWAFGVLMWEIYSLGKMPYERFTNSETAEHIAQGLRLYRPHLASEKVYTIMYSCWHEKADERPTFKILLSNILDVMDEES
Serine/threonine-protein kinase pim-1 (Homo sapiens), sequence (P11309 whole entry, looked up): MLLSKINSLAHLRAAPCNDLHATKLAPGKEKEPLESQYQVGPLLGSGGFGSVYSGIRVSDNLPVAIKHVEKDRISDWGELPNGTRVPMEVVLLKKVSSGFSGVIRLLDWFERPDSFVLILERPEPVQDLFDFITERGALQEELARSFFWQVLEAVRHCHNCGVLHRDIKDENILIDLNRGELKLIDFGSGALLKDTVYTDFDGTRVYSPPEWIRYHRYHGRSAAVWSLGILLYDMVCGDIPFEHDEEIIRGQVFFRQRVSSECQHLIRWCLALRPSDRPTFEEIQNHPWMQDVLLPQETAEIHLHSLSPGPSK
Mitogen-activated protein kinase 3 (Homo sapiens), sequence (P27361 whole entry): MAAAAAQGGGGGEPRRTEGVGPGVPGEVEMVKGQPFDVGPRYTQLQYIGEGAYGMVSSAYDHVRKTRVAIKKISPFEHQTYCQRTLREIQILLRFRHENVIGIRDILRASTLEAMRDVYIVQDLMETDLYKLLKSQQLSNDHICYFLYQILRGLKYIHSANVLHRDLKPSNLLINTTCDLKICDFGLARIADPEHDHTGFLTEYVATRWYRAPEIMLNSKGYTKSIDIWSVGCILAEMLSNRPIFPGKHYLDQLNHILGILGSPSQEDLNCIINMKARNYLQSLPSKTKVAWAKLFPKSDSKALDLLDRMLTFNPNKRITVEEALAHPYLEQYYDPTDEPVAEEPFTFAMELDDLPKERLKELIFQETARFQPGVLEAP

CN1CCN(c2ccc(C(=O)Nc3n[nH]c4c3CN(Cc3cc(F)cc(F)c3)C4(C)C)cc2)CC1
Activity (KM12 [1]): 18.15%
remaining at 10 min [2]: 96.8%
CLH [3]: 42.1 µL/min/mg
Activity (KM12 [4]): 2.45%
Activity (KM12 [5]): 18.23%
inhibition at 0.25 h, 10 µM (CYP1A2): 12.9%
Cmax [6]: 603 ng/mL
inhibition at 0.25 h, 10 µM (CYP3A4): 6.4%
Activity (KM12 [7]): 8.75%
inhibition [8]: 0%
Activity (KM12 [9]): 8.92%
inhibition at 0.25 h, 10 µM (CYP2C9): 16%
viability at 0.5 µM (KM12 [10]): 25%
Activity (KM12 [11]): 21.5%
inhibition [12]: 3%
microsomal CLint at 100 µM [13]: 46.8 µL/min/mg
inhibition [14]: 0%
Tmax [15]: 1.67 h
Activity (KM12 [16]): 40.3%
inhibition [17]: 35%
Activity (KM12 [18]): 39.95%
Stability [19]: 90.9%
Activity (KM12 [20]): 0.06%

— ChEMBL document CHEMBL4840303, “Design, synthesis, biological evaluation and pharmacophore model analysis of novel tetrahydropyrrolo[3,4-c]pyrazol derivatives as potential TRKs inhibitors” (Eur J Med Chem, 2021)
